Laboratory results from the RNAGym collection of RNA variant scans (doi:10.1126/science.aae0568).
Fewer inactive variants are shown than the library holds.

B1: tRNA (parent)
chain: GUUCCGUUGGCGUAAUGGUAACGCGUCUCCCUCCUAAGGAGAAGACUGCGGGUUCGAGUCCCGUACGGAACG

Variants of: B1
Test: yeast fitness relative to wild type (ratio to wild type); higher = fitter; tRNA-Arg(CCU), competitive growth, 37 C, YPD
In short: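 Variants of the tRNA-Arg(CCU) gene, chemically synthesised with a 3% per-site mutation rate at 69 sites, were placed at the native genomic locus in Saccharomyces cerevisiae. The pooled strains were competed in YPD at 37°C for 24 hours in six parallel replicates. Gene amplicons from the start population and from each end population were read by 100-nucleotide paired-end sequencing. Darwinian fitness relative to wild type came from changes in genotype frequencies; genotypes needed ≥ 100 starting reads, and estimates < 0.5 were set to 0.5.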

Variant	yeast fitness
U7A G50C A57C C61U	≤ 0.5
U7A G41A	0.634
U7C A14C G18A A43C A57U G63A	≤ 0.5
U7A U35C A42G C60U	0.561
U7A C30U G39A A40G G67A	≤ 0.5
U7A G23A C55A C61A	≤ 0.5
U7A U19C A43G C60G	≤ 0.5
U7A G51A G52A	0.536
U7A G50A C60G U64G	≤ 0.5
U7A G10A A20C C29A	0.543
U7A G10C C22U C27G	0.577
U7A C46G A70U	0.642
U7C A14C G63C	0.573
U7A G23C A45G C60G	≤ 0.5
U7A G12C C27G C31A C46A	≤ 0.5
U7A U19G A21U G67A	≤ 0.5
U7A C30A	0.669
U7A C49U	0.738
U7A G12C C27G C31A C46A C62G	≤ 0.5
U7A G38A A42U G51A U53G C60G	≤ 0.5
U7A C31A	0.634

Variant	yeast fitness
U7A C62A A69G A70G	≤ 0.5
U7A G17A A45C U47A G50A	≤ 0.5
U7A G58A	0.635
U7A U54A	0.506
U7A G12C A57C	≤ 0.5
U7A C34G A70U	≤ 0.5
U7A C66U	0.762
U7A G10C C30G C46U	≤ 0.5
U7C A20G A21G	0.562
U7A G52A A69C	≤ 0.5
U7A C29U C61U G68C	0.582
U7A U28G C30A G52A	0.595
U7A U16C A21U U26A C46U C60U	0.55
U7A U13A A21U A45U	0.649
U7A G23A G68U	≤ 0.5
U7A U19A A69C	0.502
U7A G9C A40C C62A	≤ 0.5
U7A U8C G17A C27G C29U A43C G52A	≤ 0.5
U7A G9A U13A	0.6
U7A G23A C24U U35A C60A	0.632
U7A C49U A65C	0.711

Variant	yeast fitness
U7A G9A U13A G48A U54G C61A	≤ 0.5
U7A U8C G9A C33U	≤ 0.5
U7A U64C	0.829
U7A U8G C22U C30U A42G C61A	≤ 0.5
U7A G63A	0.668
U7A C34G G39A	≤ 0.5
U7A C61U	0.66
U7A C31U C34G	≤ 0.5
U7A G12A	0.783
U7A G9C C24A A43U G52A C60G A69U A70C	≤ 0.5
U7A C31U A40U	≤ 0.5
U7A C46U U59C C62G A65U	≤ 0.5
U7A G44C	0.718
U7A G44A	0.755
U7A C31U A40U G67C	≤ 0.5
U7A C29U C62U	≤ 0.5
U7A G23C C66U	≤ 0.5
U7A G39A A45G U47G	0.623
U7A G44C C61A C62U C66U	≤ 0.5
U7A C33U G51C	0.559
U7A U53A A65C A70G	≤ 0.5

Variant	yeast fitness
U7A G9C A15G G23A U53A	0.505
U7A C29G C34G A36G U54C A57G	≤ 0.5
U7C A14G G17A G48C A70U	≤ 0.5
U7A G12C C34U C66G	≤ 0.5
U7A G25C C27G C31U A45U C62U U64C	≤ 0.5
U7A C33A A45C G68A	≤ 0.5
U7A G10C C27G U32A G56A A57U	≤ 0.5
U7A U8G C30G C66U	≤ 0.5
U7A C34A G56C G68C	≤ 0.5
U7A C46G C66G	0.547
U7A G25C C27G C31U A45U U64C	≤ 0.5
U7A U8G A36U A43U	≤ 0.5
U7A C29G A70C	≤ 0.5
U7A C34G U59G G68U	≤ 0.5
U7C A14G G17A A69U	0.553
U7A G10C C27G U32A	≤ 0.5
U7A C29U C31A A65C	0.655
U7A G25A C31U	0.568
U7C A14G C29U C31U C33U	0.592
U7C A15G C27U C29U	≤ 0.5
U7A U8A C11G G56A A69U	0.548
